Where “and” joins values, the source holds several entries; their conditions need not be identical. Identical values can stand only once.
Tested on: U2OS
Assay: Multiplex assay against U2OS
Format: toxicity, cell-based
Settings: human
In short: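 Cells were classed with CellPathfinder machine-learning gating, first as Hoechst high-intensity objects or normal cells, then (normal cells) as healthy, pyknosed or fragmented nuclei, and finally (pyknosed cells) as mitotic or apoptotic. Staining of live cells at seeding used Hoechst33342, BioTracker Green Microtubule Cytoskeleton Dye, MitoTracker Red and Annexin V Alexa Fluor 680, with imaging on a CQ1 microscope at 37°C and 5% CO2 after compound addition. Tubulin, mitochondrial-mass and membrane-permeability phenotypes are per cents of healthy-nucleus cells.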

[1] = 12 h, 1 µM, compound concentration 1 uM, replicate 1
[2] = 12 h, 1 µM, compound concentration 1 uM, replicate 2
[3] = 12 h, 10 µM, compound concentration 10 uM, replicate 1
[4] = 12 h, 10 µM, compound concentration 10 uM, replicate 2
[5] = 24 h, 1 µM, compound concentration 1 uM, replicate 1
[6] = 24 h, 1 µM, compound concentration 1 uM, replicate 2
[7] = 24 h, 10 µM, compound concentration 10 uM, replicate 1
[8] = 24 h, 10 µM, compound concentration 10 uM, replicate 2
[9] = 48 h, 1 µM, compound concentration 1 uM, replicate 1
[10] = 48 h, 1 µM, compound concentration 1 uM, replicate 2
[11] = 48 h, 10 µM, compound concentration 10 uM, replicate 1
[12] = 48 h, 10 µM, compound concentration 10 uM, replicate 2

## C=CC(=O)Nc1cc2c(Nc3ccc(F)c(Cl)c3)ncnc2cc1OCCCN1CCOCC1.Cl.Cl [CANERTINIB DIHYDROCHLORIDE]
[1]
  Population Apoptotic (%): 91%
  Population Fragmented Nuclei (%): 16%
  Population Healthy Nuclei (%): 0%
  Population Hoechst High Intensity Objects (%): 5%
  Population Membrane Permeable-Phenotype (%): 0%
  Population Mitochondria Different-Phenotype (%): 100%
  Population Mitotic Cells (%): 8%
  Population Normal (%): 94%
  Population Pyknosed Nuclei (%): 83%
  Population Tubulin-Different-Phenotype (%): 100%
  Total Cell Count: 137
[2]
  Population Apoptotic (%): 95%
  Population Fragmented Nuclei (%): 10%
  Population Healthy Nuclei (%): 4%
  Population Hoechst High Intensity Objects (%): 20%
  Population Membrane Permeable-Phenotype (%): 100%
  Population Mitotic Cells (%): 5%
  Population Normal (%): 79%
  Population Pyknosed Nuclei (%): 85%
  Total Cell Count: 88
[3]
  Population Apoptotic (%): 22%
  Population Fragmented Nuclei (%): 5%
  Population Healthy Nuclei (%): 87%
  Population Hoechst High Intensity Objects (%): 2%
  Population Membrane Permeable-Phenotype (%): 38%
  Population Mitochondria Different-Phenotype (%): 11%
  Population Mitotic Cells (%): 77%
  Population Normal (%): 97%
  Population Pyknosed Nuclei (%): 6%
  Population Tubulin-Different-Phenotype (%): 17%
  Total Cell Count: 142
[4]
  Population Apoptotic (%): 33%
  Population Fragmented Nuclei (%): 12%
  Population Healthy Nuclei (%): 81%
  Population Hoechst High Intensity Objects (%): 10%
  Population Membrane Permeable-Phenotype (%): 24%
  Population Mitochondria Different-Phenotype (%): 22%
  Population Mitotic Cells (%): 66%
  Population Normal (%): 89%
  Population Pyknosed Nuclei (%): 5%
  Population Tubulin-Different-Phenotype (%): 14%
  Total Cell Count: 122
[5]
  Population Apoptotic (%): 99%
  Population Fragmented Nuclei (%): 8%
  Population Healthy Nuclei (%): 4%
  Population Hoechst High Intensity Objects (%): 13%
  Population Membrane Permeable-Phenotype (%): 100%
  Population Mitochondria Different-Phenotype (%): 100%
  Population Mitotic Cells (%): 0%
  Population Normal (%): 86%
  Population Pyknosed Nuclei (%): 87%
  Population Tubulin-Different-Phenotype (%): 100%
  Total Cell Count: 137
[6]
  Population Apoptotic (%): 100%
  Population Fragmented Nuclei (%): 14%
  Population Healthy Nuclei (%): 5%
  Population Hoechst High Intensity Objects (%): 21%
  Population Normal (%): 78%
  Population Pyknosed Nuclei (%): 79%
  Total Cell Count: 85
[7]
  Population Apoptotic (%): 70%
  Population Fragmented Nuclei (%): 5%
  Population Hoechst High Intensity Objects (%): 3%
  Population Mitochondria Different-Phenotype (%): 11%
  Population Mitotic Cells (%): 29%
  Population Normal (%): 96%
  Population Pyknosed Nuclei (%): 9%
  Population Tubulin-Different-Phenotype (%): 9%
  Total Cell Count: 186
[8]
  Population Apoptotic (%): 42%
  Population Fragmented Nuclei (%): 9%
  Population Healthy Nuclei (%): 84%
  Population Hoechst High Intensity Objects (%): 8%
  Population Membrane Permeable-Phenotype (%): 20%
  Population Mitochondria Different-Phenotype (%): 23%
  Population Mitotic Cells (%): 57%
  Population Normal (%): 91%
  Population Pyknosed Nuclei (%): 5%
  Population Tubulin-Different-Phenotype (%): 19%
  Total Cell Count: 135

## COc1ccc(Oc2cc(NCCC(F)(F)F)c3ncc(-c4ccc(C(=O)NC5CC5)c(C)c4)n3n2)c(F)c1F [BAY-1217389]
[3]
  Population Apoptotic (%): 40% and 58%
  Population Fragmented Nuclei (%): 9% and 11%
  Population Healthy Nuclei (%): 83% and 73%
  Population Hoechst High Intensity Objects (%): 4%
  Population Membrane Permeable-Phenotype (%): 66% and 23%
  Population Mitotic Cells (%): 60% and 41%
  Population Normal (%): 95%
  Population Pyknosed Nuclei (%): 7% and 15%
  Population Tubulin-Different-Phenotype (%): 97% and 100%
  Total Cell Count: 148 and 164
[4]
  Population Apoptotic (%): 60% and 55%
  Population Fragmented Nuclei (%): 19%
  Population Healthy Nuclei (%): 85% and 59%
  Population Hoechst High Intensity Objects (%): 17% and 11%
  Population Membrane Permeable-Phenotype (%): 53% and 63%
  Population Mitotic Cells (%): 40% and 45%
  Population Normal (%): 82% and 88%
  Population Tubulin-Different-Phenotype (%): 88%
  Total Cell Count: 114 and 108
[7]
  Population Apoptotic (%): 52% and 69%
  Population Fragmented Nuclei (%): 10% and 14%
  Population Healthy Nuclei (%): 77% and 65%
  Population Hoechst High Intensity Objects (%): 5% and 2%
  Population Membrane Permeable-Phenotype (%): 38% and 41%
  Population Mitochondria Different-Phenotype (%): 44% and 83%
  Population Mitotic Cells (%): 47% and 30%
  Population Normal (%): 94% and 97%
  Population Pyknosed Nuclei (%): 11% and 20%
  Population Tubulin-Different-Phenotype (%): 92% and 99%
  Total Cell Count: 154 and 167
[8]
  Population Apoptotic (%): 50% and 60%
  Population Fragmented Nuclei (%): 13%
  Population Healthy Nuclei (%): 75% and 54%
  Population Hoechst High Intensity Objects (%): 10% and 13%
  Population Membrane Permeable-Phenotype (%): 39% and 78%
  Population Mitochondria Different-Phenotype (%): 59% and 95%
  Population Mitotic Cells (%): 50% and 39%
  Population Normal (%): 89% and 86%
  Population Pyknosed Nuclei (%): 14% and 32%
  Population Tubulin-Different-Phenotype (%): 87% and 100%
  Total Cell Count: 110 and 101

## OC1(c2ccc(Cl)cc2)CCN(Cc2c[nH]c3ccccc23)CC1
[1]
  Population Apoptotic (%): 64%
  Population Fragmented Nuclei (%): 10%
  Population Healthy Nuclei (%): 80%
  Population Hoechst High Intensity Objects (%): 9%
  Population Mitochondria Different-Phenotype (%): 15%
  Population Mitotic Cells (%): 35%
  Population Normal (%): 90%
  Population Tubulin-Different-Phenotype (%): 11%
  Total Cell Count: 115
[2]
  Population Apoptotic (%): 0%
  Population Fragmented Nuclei (%): 13%
  Population Healthy Nuclei (%): 77%
  Population Hoechst High Intensity Objects (%): 10%
  Population Membrane Permeable-Phenotype (%): 3%
  Population Mitochondria Different-Phenotype (%): 13%
  Population Mitotic Cells (%): 100%
  Population Normal (%): 89%
  Population Pyknosed Nuclei (%): 9%
  Population Tubulin-Different-Phenotype (%): 9%
  Total Cell Count: 78
[3]
  Population Apoptotic (%): 52%
  Population Fragmented Nuclei (%): 15%
  Population Healthy Nuclei (%): 35%
  Population Hoechst High Intensity Objects (%): 5%
  Population Membrane Permeable-Phenotype (%): 10%
  Population Mitochondria Different-Phenotype (%): 92%
  Population Mitotic Cells (%): 47%
  Population Normal (%): 94%
  Population Pyknosed Nuclei (%): 48%
  Population Tubulin-Different-Phenotype (%): 84%
  Total Cell Count: 165
[4]
  Population Apoptotic (%): 42%
  Population Fragmented Nuclei (%): 13%
  Population Healthy Nuclei (%): 38%
  Population Hoechst High Intensity Objects (%): 3%
  Population Membrane Permeable-Phenotype (%): 4%
  Population Mitochondria Different-Phenotype (%): 95%
  Population Mitotic Cells (%): 57%
  Population Normal (%): 96%
  Population Pyknosed Nuclei (%): 47%
  Population Tubulin-Different-Phenotype (%): 60%
  Total Cell Count: 74
[5]
  Population Apoptotic (%): 50%
  Population Fragmented Nuclei (%): 7%
  Population Healthy Nuclei (%): 82%
  Population Hoechst High Intensity Objects (%): 4%
  Population Membrane Permeable-Phenotype (%): 3%
  Population Mitochondria Different-Phenotype (%): 6%
  Population Mitotic Cells (%): 50%
  Population Normal (%): 95%
  Population Pyknosed Nuclei (%): 9%
  Population Tubulin-Different-Phenotype (%): 10%
  Total Cell Count: 119
[6]
  Population Apoptotic (%): 20%
  Population Fragmented Nuclei (%): 5%
  Population Healthy Nuclei (%): 88%
  Population Hoechst High Intensity Objects (%): 8%
  Population Membrane Permeable-Phenotype (%): 4%
  Population Mitochondria Different-Phenotype (%): 13%
  Population Mitotic Cells (%): 80%
  Population Normal (%): 91%
  Population Pyknosed Nuclei (%): 6%
  Population Tubulin-Different-Phenotype (%): 8%
  Total Cell Count: 77
[7]
  Population Apoptotic (%): 61%
  Population Fragmented Nuclei (%): 20%
  Population Healthy Nuclei (%): 22%
  Population Hoechst High Intensity Objects (%): 9%
  Population Membrane Permeable-Phenotype (%): 20%
  Population Mitochondria Different-Phenotype (%): 79%
  Population Mitotic Cells (%): 38%
  Population Normal (%): 90%
  Population Pyknosed Nuclei (%): 56%
  Population Tubulin-Different-Phenotype (%): 50%
  Total Cell Count: 197
[8]
  Population Apoptotic (%): 66%
  Population Fragmented Nuclei (%): 21%
  Population Healthy Nuclei (%): 27%
  Population Hoechst High Intensity Objects (%): 5%
  Population Membrane Permeable-Phenotype (%): 5%
  Population Mitochondria Different-Phenotype (%): 94%
  Population Mitotic Cells (%): 33%
  Population Normal (%): 94%
  Population Pyknosed Nuclei (%): 51%
  Population Tubulin-Different-Phenotype (%): 52%
  Total Cell Count: 85
[9]
  Population Apoptotic (%): 23%
  Population Healthy Nuclei (%): 83%
  Population Mitochondria Different-Phenotype (%): 11%
  Population Mitotic Cells (%): 76%
  Population Pyknosed Nuclei (%): 9%
  Population Tubulin-Different-Phenotype (%): 8%
  Total Cell Count: 132
[10]
  Population Apoptotic (%): 41%
  Population Fragmented Nuclei (%): 7%
  Population Healthy Nuclei (%): 81%
  Population Hoechst High Intensity Objects (%): 3%
  Population Membrane Permeable-Phenotype (%): 3%
  Population Mitochondria Different-Phenotype (%): 17%
  Population Mitotic Cells (%): 58%
  Population Normal (%): 96%
  Population Pyknosed Nuclei (%): 11%
  Population Tubulin-Different-Phenotype (%): 16%
  Total Cell Count: 85
[11]
  Population Apoptotic (%): 79%
  Population Fragmented Nuclei (%): 37%
  Population Healthy Nuclei (%): 6%
  Population Hoechst High Intensity Objects (%): 12%
  Population Membrane Permeable-Phenotype (%): 25%
  Population Mitochondria Different-Phenotype (%): 87%
  Population Mitotic Cells (%): 20%
  Population Normal (%): 88%
  Population Pyknosed Nuclei (%): 56%
  Population Tubulin-Different-Phenotype (%): 62%
  Total Cell Count: 282
[12]
  Population Apoptotic (%): 70%
  Population Fragmented Nuclei (%): 32%
  Population Healthy Nuclei (%): 12%
  Population Hoechst High Intensity Objects (%): 8%
  Population Membrane Permeable-Phenotype (%): 75%
  Population Mitochondria Different-Phenotype (%): 75%
  Population Mitotic Cells (%): 29%
  Population Normal (%): 91%
  Population Pyknosed Nuclei (%): 54%
  Population Tubulin-Different-Phenotype (%): 50%
  Total Cell Count: 111

From ChEMBL document CHEMBL4689842, “EUbOPEN Chemogenomics Library wave 1” (2021)
